Results on 15 molecules are retold here after ChEMBL document CHEMBL1138954, “Cyclobutane derivatives as potent NK1 selective antagonists” (Bioorg Med Chem Lett, 2006).

The test system of one test is Meriones unguiculatus. In words: Inhibition of GR-73632-induced foot tapping in Mongolian gerbil at 1 mg/kg, po after 4 hrs. In kind it is functional. The essentials: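 Female Mongolian gerbils were dosed orally in 0.4% methylcellulose/distilled water before icv injection of GR73632 (3 pmol in 5 μl). After recovery from anaesthesia, animals were placed in clear boxes for 5 min. Duration of rhythmic hind-foot tapping was timed and expressed as percent decrease (% inhibition).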

A further test has as its target Substance-P receptor (Homo sapiens, UniProt P25103). The experiment in a line: Displacement of [3H]Sar-Met substance P from human recombinant NK1 receptor expressed in CHO cells. In kind it is cell-based. The essentials: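 Membranes from CHO cells expressing recombinant human NK1 receptor. Radioligand was [³H]-Sar-Met substance P at about its experimentally derived Kd. Ki was calculated with the Cheng–Prusoff equation. Values are the mean of two or three independent determinations.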

The target of test [1] is T1, Substance-K receptor (Homo sapiens) (UniProt P21452).
T1 sequence (whole entry): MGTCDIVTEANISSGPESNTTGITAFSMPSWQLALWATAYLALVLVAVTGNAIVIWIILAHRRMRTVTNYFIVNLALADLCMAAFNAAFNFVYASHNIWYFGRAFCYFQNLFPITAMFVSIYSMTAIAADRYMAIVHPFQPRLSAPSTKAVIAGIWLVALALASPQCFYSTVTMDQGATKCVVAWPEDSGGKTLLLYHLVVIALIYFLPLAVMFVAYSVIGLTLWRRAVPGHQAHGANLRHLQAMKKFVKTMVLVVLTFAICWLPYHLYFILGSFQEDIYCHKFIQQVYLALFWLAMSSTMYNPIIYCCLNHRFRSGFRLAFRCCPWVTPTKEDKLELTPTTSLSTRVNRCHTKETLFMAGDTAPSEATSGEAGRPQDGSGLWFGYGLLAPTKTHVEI
The experiment in a line: Inhibition of [3H]neurokinin A binding to human recombinant NK2 receptor in CHO cells at 3 uM. In kind it is cell-based. The essentials:
(§1)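 Competition binding used membranes of CHO cells carrying recombinant human NK2 receptor. [³H]neurokinin A was the ligand, at a concentration near its experimentally derived Kd. Data are the average of two or three independent determinations.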

In test [2] the target is T2, Neuromedin-K receptor (Homo sapiens, UniProt P29371).
T2 sequence (P29371 whole entry): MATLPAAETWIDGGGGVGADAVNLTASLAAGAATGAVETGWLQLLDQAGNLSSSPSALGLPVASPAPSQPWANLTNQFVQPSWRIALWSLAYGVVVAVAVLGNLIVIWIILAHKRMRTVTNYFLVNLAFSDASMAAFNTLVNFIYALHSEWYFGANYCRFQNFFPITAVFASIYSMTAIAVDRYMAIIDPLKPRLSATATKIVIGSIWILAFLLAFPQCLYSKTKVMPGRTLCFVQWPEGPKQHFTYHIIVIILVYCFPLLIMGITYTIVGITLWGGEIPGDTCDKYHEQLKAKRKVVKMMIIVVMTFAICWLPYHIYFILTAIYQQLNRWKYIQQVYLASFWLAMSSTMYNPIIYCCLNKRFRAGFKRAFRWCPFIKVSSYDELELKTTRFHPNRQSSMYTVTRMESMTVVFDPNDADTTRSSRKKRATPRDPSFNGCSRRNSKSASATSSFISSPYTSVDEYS
The experiment in a line: Displacement of [125I]neurokinin B from human recombinant NK3 receptor in CHO cells.

In test [3] the target is T2, Neuromedin-K receptor. The experiment in a line: Displacement of [3H]neurokinin B from human recombinant NK3 receptor in CHO cells. In kind it is cell-based. To be noted: in the assay text read “[125I]neurokinin B” for “[3H]neurokinin B”. An outline of the steps:
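Membrane preparations came from CHO cells expressing recombinant human NK3 receptor. Labelled neurokinin B ligand was used near its experimentally derived Kd. Ki was obtained by the Cheng–Prusoff equation. Values are the average of two or three independent determinations.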

Test [4] concerns the target T1, Substance-K receptor (Homo sapiens). In words: Inhibition of [3H]neurokinin A binding to human recombinant NK2 receptor in CHO cells at 0.3 uM. In kind it is cell-based. The essentials:
as §1

Sequence of Substance-P receptor (P25103 whole entry): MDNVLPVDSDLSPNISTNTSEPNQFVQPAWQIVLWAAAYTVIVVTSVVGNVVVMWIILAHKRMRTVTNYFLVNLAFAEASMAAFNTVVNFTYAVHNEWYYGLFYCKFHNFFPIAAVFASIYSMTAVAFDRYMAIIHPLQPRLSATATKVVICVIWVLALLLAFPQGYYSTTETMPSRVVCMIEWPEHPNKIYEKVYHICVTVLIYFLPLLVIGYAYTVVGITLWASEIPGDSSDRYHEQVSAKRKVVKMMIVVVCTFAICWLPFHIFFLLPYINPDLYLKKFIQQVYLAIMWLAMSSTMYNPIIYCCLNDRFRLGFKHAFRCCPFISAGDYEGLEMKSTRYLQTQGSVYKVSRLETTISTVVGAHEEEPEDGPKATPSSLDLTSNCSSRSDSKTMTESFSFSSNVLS

In the test on Meriones unguiculatus, `CNC(=O)[C@]1(N)C[C@](CO[C@H](C)c2cc(C(F)(F)F)cc(C(F)(F)F)c2)(c2ccccc2)C1` showed an inhibition in vivo at 1 mg/kg of 58%. Besides, on Substance-P receptor, the Ki stood at 0.5 nM.
In turn, `C[C@@H](OCC1(c2ccccc2)CC(=O)C1)c1cc(C(F)(F)F)cc(C(F)(F)F)c1` returned an inhibition in vivo at 1 mg/kg in the test on Meriones unguiculatus of 11%. For the same molecule, the Ki at Substance-P receptor is 2.4 nM.
Regarding `CC(=O)N[C@H]1C[C@](CO[C@H](C)c2cc(C(F)(F)F)cc(C(F)(F)F)c2)(c2ccccc2)C1`, the inhibition in test [1] came out at 23%. This molecule gave an inhibition in vivo at 1 mg/kg with Meriones unguiculatus of 25%. The Ki on Substance-P receptor was 0.4 nM; on Neuromedin-K receptor [2], 2130 nM.
In the case of `C[C@@H](OC[C@]1(c2ccccc2)C[C@@](N)(C(N)=O)C1)c1cc(C(F)(F)F)cc(C(F)(F)F)c1`, testing at 1 mg/kg in the test on Meriones unguiculatus gave an inhibition in vivo of 30%. Further, the Ki at Substance-P receptor worked out at 0.43 nM.
On the same counts, the results for `C[C@@H](OC[C@]1(c2ccccc2)C[C@](N)(C(=O)N(C)C)C1)c1cc(C(F)(F)F)cc(C(F)(F)F)c1` are 79% and 3.3 nM.
On the same counts, the results for `C[C@@H](OC[C@]1(c2ccccc2)C[C@@H](N2CCCC2=O)C1)c1cc(C(F)(F)F)cc(C(F)(F)F)c1` (mixture of isomers) are 41% and 0.4 nM.
In the test with Meriones unguiculatus, `C[C@@H](OC[C@]1(c2ccccc2)C[C@](N)(C(=O)N2CCCC2)C1)c1cc(C(F)(F)F)cc(C(F)(F)F)c1` came in with an inhibition in vivo at 1 mg/kg of 13%. For the same molecule, on Substance-P receptor, the Ki was 1.3 nM.
On the same counts, the results for `C[C@@H](OCC1(c2ccccc2)CC(NCc2ccccc2)C1)c1cc(C(F)(F)F)cc(C(F)(F)F)c1` (stereo partly drawn) are 25% and 0.3 nM.
For `CNC(=O)[C@]1(N)C[C@@](CO[C@H](C)c2cc(C(F)(F)F)cc(C(F)(F)F)c2)(c2ccccc2)C1`, the inhibition constant (Ki) was determined as 2000 nM on Neuromedin-K receptor [3] and 1 nM on Substance-P receptor. Moreover, the inhibition in test [4] was found to be 1.2%. Further, in the test with Meriones unguiculatus, the inhibition in vivo at 1 mg/kg worked out at 98%.
On to `C[C@@H](OCC1(c2ccccc2)CC(NCc2n[nH]c(O)n2)C1)c1cc(C(F)(F)F)cc(C(F)(F)F)c1` (stereo partly drawn), for which the inhibition in vivo at 1 mg/kg in the test on Meriones unguiculatus stood at 22%. At Substance-P receptor, the Ki came out at 0.5 nM.
`C[C@@H](OC[C@]1(c2ccccc2)C[C@](N)(C(=O)N2CCCCC2)C1)c1cc(C(F)(F)F)cc(C(F)(F)F)c1`: at 1 mg/kg the inhibition in vivo in the test on Meriones unguiculatus was 15%. For the same molecule, on Substance-P receptor, the inhibitory constant (Ki) is 1.3 nM.
With `CC(=O)N[C@H]1C[C@@](CO[C@H](C)c2cc(C(F)(F)F)cc(C(F)(F)F)c2)(c2ccccc2)C1`, in test [1], the inhibition was found to be 26%. In the test on Meriones unguiculatus, this molecule yielded an inhibition in vivo at 1 mg/kg of 23%. Besides, the Ki on Substance-P receptor turned out to be 0.1 nM; at Neuromedin-K receptor [2] it was 631 nM.
The molecule `C[C@@H](OC[C@]1(c2ccccc2)C[C@](N)(C(N)=O)C1)c1cc(C(F)(F)F)cc(C(F)(F)F)c1` registered an inhibition in vivo at 1 mg/kg in the test on Meriones unguiculatus of 81%. Also, the inhibition constant Ki on Substance-P receptor was found to be 1 nM.
Turning to `C[C@@H](OCC1(c2ccccc2)CC(N)C1)c1cc(C(F)(F)F)cc(C(F)(F)F)c1` (stereo partly drawn), the Ki was determined as 4050 nM at Neuromedin-K receptor [3] and 0.02 nM on Substance-P receptor. Further, in test [1], the inhibition is 25%. In the test with Meriones unguiculatus, this molecule displayed an inhibition in vivo at 1 mg/kg of 21%.
Take `C[C@@H](OC[C@]1(c2ccccc2)C[C@H](N2CCCC2=O)C1)c1cc(C(F)(F)F)cc(C(F)(F)F)c1`: the inhibition in vivo at 1 mg/kg with Meriones unguiculatus was found to be 3%. In addition, the Ki at Substance-P receptor stood at 0.3 nM.
